Screening data (PubChem)
VIM-2 inhibitor: blocks Pseudomonas aeruginosa VIM-2 metallo-beta-lactamase. purified VIM-2, nitrocefin hydrolysis, epi-absorbance fluorescence. inhibition, % at 5.6 µM. hit rate 0.89% among 290,000. AID 1527;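 active = inhibition above the mean of all tested compounds plus 3 SD, cutoff set per screening run, cut at about 7.5% in these data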;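 note: red hydrolysis product quenches plate fluorescence so inhibitors raise well fluorescence; 0% = enzyme with DMSO and 100% = DMSO without enzyme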
IMP-1 inh-1: blocks Pseudomonas aeruginosa IMP-1 metallo-beta-lactamase; inhibition, % at 5.6 µM; purified IMP-1, nitrocefin hydrolysis, epi-absorbance fluorescence; hit rate 0.45% among 290,000;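 active = inhibition above the mean plus 3 SD of all compounds in the same screening run, cut at about 4.5% in these data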;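 note: 0% = IMP-1 with DMSO and 100% = DMSO wells lacking enzyme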
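System: purified IMP-1; amount: IMP-1 0.2 nM before substrate addition; compound: single dose, 5.6 µM; times: 25 °C, 15 min preincubation, 25 min reaction; signal: Epi-absorbance via hydrolysed-nitrocefin quenching of white-plate fluorescence, 480/530 nm, EDTA stop; benchmarks: DMSO with and without IMP-1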
zfTRPN1 agonist: zebrafish TRPN1 (NompC) channel agonism | HEK293 zebrafish TRPN1-YFP, Fluo-8 calcium fluorescence; 100% = response to 87 µM carbachol | activation, % at 3 µM | hit rate 0.18% among 220,000;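 active = activation above its plate's cutoff, the mean activation of test wells on that plate plus 3 SD, cut at about 19% in these data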;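 note: 0% = DMSO alone and 100% = 87 µM carbachol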
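Material: zebrafish TRPN1-YFP in HEK293 cells. Doses: one dose of 3 µM, 0.3% DMSO. Incubation: dye 1 h 37 °C plus 30 min RT. Measured by: intracellular calcium fluorescence with Fluo-8.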
TRPML3 agonist: agonists of human TRPML3 channel. Q8TDD5. HEK293 TRPML3-YFP, Fluo-8 calcium fluorescence; 100% = the carbachol control signal. activation, % at 3 µM. hit rate 0.29% among 220,000;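 active = activation above its plate's cutoff, the mean activation of the plate's test wells plus 3 SD, cut at about 12% in these data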;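 note: 0% = DMSO only wells and 100% = carbachol wells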
Target sequence (Q8TDD5 whole entry, looked up): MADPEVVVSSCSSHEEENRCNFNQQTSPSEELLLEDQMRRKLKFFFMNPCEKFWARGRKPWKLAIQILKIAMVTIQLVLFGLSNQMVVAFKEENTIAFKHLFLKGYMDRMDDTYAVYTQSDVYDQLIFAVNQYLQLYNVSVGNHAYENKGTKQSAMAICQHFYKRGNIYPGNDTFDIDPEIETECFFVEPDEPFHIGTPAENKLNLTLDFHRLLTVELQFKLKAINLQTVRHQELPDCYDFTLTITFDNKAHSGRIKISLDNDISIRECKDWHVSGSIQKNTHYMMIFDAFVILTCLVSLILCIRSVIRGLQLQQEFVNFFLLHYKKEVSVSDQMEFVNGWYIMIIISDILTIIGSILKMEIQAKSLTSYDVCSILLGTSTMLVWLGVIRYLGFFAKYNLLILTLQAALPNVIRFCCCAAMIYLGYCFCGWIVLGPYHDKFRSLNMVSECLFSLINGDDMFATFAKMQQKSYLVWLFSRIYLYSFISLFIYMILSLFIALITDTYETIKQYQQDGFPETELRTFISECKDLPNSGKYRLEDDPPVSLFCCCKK
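Material: HEK293 cells stably carrying human TRPML3-YFP; compound dosing: single dose, 3 µM final nominal compound, 0.3% DMSO final; incubation: 1-h 37 °C dye load, 5-s basal, 120-s post-compound reads; technique: Fluo-8 intracellular calcium fluorescence, excitation 470-495 nm, emission 515-575 nm; read-out basis: percent activation from peak-to-basal fluorescence ratio, scaled between DMSO and carbachol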
CRFBP-R2 block: blocks CRF-induced signaling of the CRF-BP/CRF-R2 complex; HEK293 CRF-R2/CRF-BP, CRF-induced calcium fluorescence; inhibition, % at 11.8 µM; hit rate 0.59% among 350,000;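 active = inhibition of the ligand-induced calcium signal above about 50% at the single tested concentration, limit read from the data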
CRFBP-R2 agonist: agonists of human CRF-binding protein/CRF-R2 receptor complex. HEK293 CRF-R2/CRF-BP, calcium dye fluorescence (FLIPR); percent of saturating CRF peptide response. activation, % at 13.2 µM. hit rate 0.46% among 350,000. AID 588473;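 active = activation of at least 50%, plus an integration ratio under a set limit after plate pattern correction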;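 note: plate controls were neutral control wells without compound for no effect and CRF at EC100 for full effect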
IMP-1 inh-2: selectivity counter-screen for VIM-2 inhibitors: IMP-1 metallo-beta-lactamase inhibitors; AID 1856; shares compounds with VIM-2 inhibitor; 1,300 tested, under 10 active; inhibition, % at 5.6 µM; purified IMP-1, nitrocefin hydrolysis, epi-absorbance fluorescence; call rule not given here;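 note: 0% = enzyme with vehicle and 100% = vehicle without enzyme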
VIM-2 FRET inh: inhibits VIM-2 in FRET assay to exclude epi-absorbance artifacts; shares compounds with VIM-2 inhibitor; purified VIM-2, CCF2 FRET substrate hydrolysis; inhibition, % at 5.6 µM; hit rate 23% among 1,300; AID 1857;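 active = inhibition above the mean of all tested compounds plus 3 SD, cut at about 19% in these data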;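 note: 0% = VIM-2 plus DMSO and 100% = no enzyme wells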
TEM-1 inh: selectivity counter-screen for VIM-2 inhibitors: E. coli TEM-1 inhibitors; Purified TEM-1, nitrocefin hydrolysis, epi-absorbance fluorescence; inhibition, % at 5.6 µM; hit rate 3% among 1,300; shares compounds with VIM-2 inhibitor;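 active = inhibition above that campaign's mean inhibition plus 3 SD, cut at about 0.46% in these data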;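 note: 0% = TEM-1 with DMSO and 100% = TEM-1 with 100 µM potassium clavulanate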
Target sequence (P62593 whole entry, looked up): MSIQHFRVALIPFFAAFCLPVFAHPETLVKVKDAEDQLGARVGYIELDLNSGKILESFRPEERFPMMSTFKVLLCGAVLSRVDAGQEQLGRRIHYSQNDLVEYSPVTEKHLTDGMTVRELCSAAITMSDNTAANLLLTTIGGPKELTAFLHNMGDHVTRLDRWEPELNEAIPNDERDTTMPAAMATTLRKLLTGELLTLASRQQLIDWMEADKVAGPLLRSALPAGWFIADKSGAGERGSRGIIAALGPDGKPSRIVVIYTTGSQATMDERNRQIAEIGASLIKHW
VIM-2 inh conf: confirmation of P. aeruginosa VIM-2 metallo-beta-lactamase inhibitors; shares compounds with VIM-2 inhibitor; purified VIM-2, nitrocefin hydrolysis, epi-absorbance; inhibition, % at 5.6 µM; hit rate 96% among 1,300; AID 2187;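 active = inhibition of the VIM-2 beta-lactamase enzyme above about 11% from the earlier first-round screen, limit read from the data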;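 note: 0% = VIM-2 with DMSO and 100% = buffer wells without enzyme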
The depositor's hits bear a star. Compounds with a hit are over-represented: about 2.1% of the library has one in this group of screens.

How did CC(C)c1ccc(NC(=O)CN2C(=O)NC3(CCCC3)C2=O)cc1 do in these assays?
VIM-2 inhibitor: 0; IMP-1 inh-1: 0; CRFBP-R2 block: -8; CRFBP-R2 agonist: -2

What do the screens show for `COc1ccc(C2=Nn3c(nnc3-c3ccccn3)SC2)cc1OC`?
VIM-2 inhibitor: 52*; IMP-1 inh-1: -3; zfTRPN1 agonist: 0; TRPML3 agonist: -1; CRFBP-R2 block: -6; CRFBP-R2 agonist: 1; IMP-1 inh-2: -3; VIM-2 FRET inh: -2; TEM-1 inh: -7; VIM-2 inh conf: 67*

What do the screens show for `CC(C)(C)OC(=O)C[C@H]1C/C=C\C[C@@H](CC(=O)N(CCO)Cc2ccccc2)C(=O)N[C@@H](Cc2ccccc2)COC1=O`?
CRFBP-R2 block: -2; CRFBP-R2 agonist: -2

How did COc1ccc(NC(=O)CSc2nnc(C)c3ccccc23)cc1 do in these assays?
VIM-2 inhibitor: -4; IMP-1 inh-1: 2; CRFBP-R2 block: 6; CRFBP-R2 agonist: 0

How did O=C(NCCCN1CCCCCC1)c1cc2c(=O)oc3ccccc3c2s1 do in these assays?
VIM-2 inhibitor: 16*; IMP-1 inh-1: 0; CRFBP-R2 block: 3; CRFBP-R2 agonist: 1; IMP-1 inh-2: -3; VIM-2 FRET inh: 2; TEM-1 inh: -14; VIM-2 inh conf: 25*

What do the screens show for `CNC(=O)COc1ncnc2sccc12`?
VIM-2 inhibitor: -2; IMP-1 inh-1: -3; zfTRPN1 agonist: 0; TRPML3 agonist: 1; CRFBP-R2 block: 23; CRFBP-R2 agonist: 0

What do the screens show for `O=C(Nc1ccc(-n2ccnc2P(=O)(O)c2ccccc2)cc1)c1ccccc1Cl`?
VIM-2 inhibitor: 15*; IMP-1 inh-1: -3; zfTRPN1 agonist: 0; TRPML3 agonist: 1; CRFBP-R2 block: 3; CRFBP-R2 agonist: 0; IMP-1 inh-2: -4; VIM-2 FRET inh: 29*; TEM-1 inh: -5; VIM-2 inh conf: 21*

What do the screens show for `CN1CCN(CCCNC(=O)c2cc3c(=O)n(C)c4ccccc4c3s2)CC1`?
VIM-2 inhibitor: 21*; IMP-1 inh-1: 3; zfTRPN1 agonist: 0; TRPML3 agonist: 0; CRFBP-R2 block: -7; CRFBP-R2 agonist: 1; IMP-1 inh-2: -3; VIM-2 FRET inh: 1; TEM-1 inh: -7; VIM-2 inh conf: 29*

Results for COc1cc2c(cc1OC)CC(=O)NC=C2 ?
VIM-2 inhibitor: 1; IMP-1 inh-1: -1; zfTRPN1 agonist: 0; TRPML3 agonist: 0; CRFBP-R2 block: -2; CRFBP-R2 agonist: -2

What do the screens show for `CCN(CC)CCNC(=O)c1cc2c(=O)n(CC)c3ccccc3c2s1`?
VIM-2 inhibitor: 14*; IMP-1 inh-1: -4; CRFBP-R2 block: -1; CRFBP-R2 agonist: 1; IMP-1 inh-2: -2; VIM-2 FRET inh: -1; TEM-1 inh: -4; VIM-2 inh conf: 21*

How did CN(C)C(=O)/C(=C/c1ccc(-c2cccc([N+](=O)[O-])c2)o1)NC(=O)c1ccccc1 do in these assays?
VIM-2 inhibitor: 6; IMP-1 inh-1: -5; CRFBP-R2 block: 23; CRFBP-R2 agonist: 0

How did CC(=O)COc1ccc2c3c(c(=O)oc2c1C)CCCCC3 do in these assays?
VIM-2 inhibitor: -6; IMP-1 inh-1: -1; zfTRPN1 agonist: 0; TRPML3 agonist: 1; CRFBP-R2 block: -39; CRFBP-R2 agonist: 4

What do the screens show for `CCN(CC)C(=O)c1cc2c(=O)n3cccc(C)c3nc2s1`?
VIM-2 inhibitor: 16*; IMP-1 inh-1: -2; CRFBP-R2 block: 14; CRFBP-R2 agonist: -1; IMP-1 inh-2: -4; VIM-2 FRET inh: -10; TEM-1 inh: -3; VIM-2 inh conf: 20*

How did COC(=O)c1c(NC(=O)c2ccccc2OC)sc(C(=O)N2CCOCC2)c1C do in these assays?
VIM-2 inhibitor: 14*; IMP-1 inh-1: -2; CRFBP-R2 block: 2; CRFBP-R2 agonist: -1; IMP-1 inh-2: -3; VIM-2 FRET inh: 2; TEM-1 inh: -7; VIM-2 inh conf: 20*

Results for CSc1c(CC(=O)NCCCO)n(Cc2ccccc2)c2ccccc12 ?
VIM-2 inhibitor: 0; IMP-1 inh-1: 0; CRFBP-R2 block: 9; CRFBP-R2 agonist: 1

What do the screens show for `CC(C)(C)c1ccc(C(=O)NCCC(=O)N2CCC3(CC2)NCCc2[nH]cnc23)cc1`?
VIM-2 inhibitor: -3; IMP-1 inh-1: -3; CRFBP-R2 block: -3; CRFBP-R2 agonist: 0

Results for Cc1ccc(COc2ccsc2-c2n[nH]c(=S)n2C)cc1 ?
VIM-2 inhibitor: 34*; IMP-1 inh-1: -3; zfTRPN1 agonist: 0; TRPML3 agonist: -1; CRFBP-R2 block: 18; CRFBP-R2 agonist: 0; IMP-1 inh-2: -3; VIM-2 FRET inh: 62*; TEM-1 inh: -7; VIM-2 inh conf: 41*

What do the screens show for `Cc1cc(C)c2c(n1)sc1c(N3CCN(C)CC3)ncnc12`?
VIM-2 inhibitor: 13*; IMP-1 inh-1: -1; zfTRPN1 agonist: 0; TRPML3 agonist: 1; CRFBP-R2 block: -6; CRFBP-R2 agonist: 1; IMP-1 inh-2: -2; VIM-2 FRET inh: 0; TEM-1 inh: -4; VIM-2 inh conf: 21*

Results for O=C(Nc1ccc(N2CCOCC2)cc1)C1CC(=O)N(c2ccc(F)cc2)C1 (stereo not drawn) ?
VIM-2 inhibitor: -2; IMP-1 inh-1: 0; zfTRPN1 agonist: -1; TRPML3 agonist: 0; CRFBP-R2 block: 4; CRFBP-R2 agonist: -2

How did COc1ccc(OC)c(C2=Nn3c(nnc3-c3cc(OC)c(OC)c(OC)c3)SC2)c1 do in these assays?
VIM-2 inhibitor: 13*; IMP-1 inh-1: -4; zfTRPN1 agonist: -1; TRPML3 agonist: -1; CRFBP-R2 block: 25; CRFBP-R2 agonist: 0; IMP-1 inh-2: -3; VIM-2 FRET inh: 3; TEM-1 inh: -6; VIM-2 inh conf: 26*

Results for CN(C)c1ccc(/C=C2\C(=N)N3N=C(CC(=O)N4CCCCC4)SC3=NC2=O)cc1 ?
VIM-2 inhibitor: 13*; IMP-1 inh-1: 1; CRFBP-R2 block: -65; CRFBP-R2 agonist: 55*; IMP-1 inh-2: -1; VIM-2 FRET inh: 29*; TEM-1 inh: -5; VIM-2 inh conf: 18*

Results for O=C(O)[C@H](Cc1ccccc1)Nc1ccc([N+](=O)[O-])cn1 ?
VIM-2 inhibitor: -2; IMP-1 inh-1: 0; CRFBP-R2 block: -7; CRFBP-R2 agonist: 1
